# Experimental data reported in ChEMBL document CHEMBL1135242, “Tricyclic isoxazoles are novel inhibitors of the multidrug resistance protein (MRP1)” (Bioorg Med Chem Lett, 2002).
# Experiments:
# [1] = tested on: HeLa; assay: Competitive inhibition of [3H]LTC4 uptake by MRP1 expressing HeLa-T5 cell membranes; assay type: functional, Homo sapiens
# [2] = Selectivity ratio of average EC50 values was calculated in HL60/ADR cell line and HL60/Vinc cell line; assay type: functional, HL-60
# In short: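 Resistance reversal in MRP1-overexpressing HL60/Adr and P-gp-overexpressing HL60/Vinc cells. Modulator EC50 is the concentration-dependent enhancement of the antiproliferative response to an IC20 concentration of doxorubicin. Cell number is read by alamarBlue reduction. Ratio is the average EC50 in HL60/Vinc divided by the average EC50 in HL60/Adr.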
# [3] = target: MRP1 (ABCC1, Homo sapiens); assay: In vitro for its inhibitory activity against MRP1-transfected HeLa-T5 cell line in the presence of doxorubicin
Compound,EC50 [1],Ratio [2],EC50 [3]
COc1cc(N(C)C(=O)Cc2cccc(-n3c(=O)c4c(C)onc4c4c(Cl)cccc43)c2)cc(OC)c1OC,4200 nM,4,–
COc1cc(OCCc2cccc(-n3c(=O)c4c(C)onc4c4c(Cl)cccc43)c2)cc(OC)c1OC,4400 nM,14,–
Cc1onc2c1c(=O)n(-c1cccc(CC(=O)Nc3ccccc3)c1)c1cccc(Cl)c21,–,–,2300 nM
Cc1ccc(NC(=O)Cc2cccc(-n3c(=O)c4c(C)onc4c4c(Cl)cccc43)c2)cc1,–,–,3700 nM
COc1cc(C(=O)NCc2cccc(-n3c(=O)c4c(C)onc4c4c(Cl)cccc43)c2)cc(OC)c1OC,–,–,1130 nM
COc1cc(NC(=O)Cc2cccc(-n3c(=O)c4c(C)onc4c4c(Cl)cccc43)c2)cc(OC)c1OC,1800 nM,–,–
COc1cc(NC(=O)Cc2cccc(-n3c(=O)c4c(C)onc4c4c(Cl)cccc43)c2)cc(OC)c1O,1700 nM,14,1300 nM
Cc1onc2c1c(=O)n(-c1cccc(CC(=O)Nc3ccc(C(F)(F)F)cc3)c1)c1cccc(Cl)c21,–,–,> 10000 nM
Cc1onc2c1c(=O)n(-c1cccc(CC(=O)Nc3ccc(C#N)cc3)c1)c1cccc(Cl)c21,–,–,4900 nM
